Measurements taken from ChEMBL document CHEMBL1121966, “(2R*,3S*)-1-[125I]Iodo-2,3-bis(4-hydroxyphenyl)pentane ([125I]iodonorhexestrol) and (2R*,3S*)-1-[77Br]Bromo-2,3-bis(4-hydroxyphenyl)pentane ([77Br]bromonorhexestrol), two gamma-emitting estrogens that show receptor-mediated uptake by target tissues in vivo” (1982).

Columns and labels:
[1] = Solvolytic stability of compound was measured relative to p-hydroxyphenethyl bromide; assay type: functional, Rattus norvegicus
Rattus norvegicus [2] = species on record: Rattus norvegicus; test: Percent injected dose per gram kidney at 1 hr; assay type: functional
Summary of the method: (§1)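 Immature (25-day, ca. 50 g) Sprague-Dawley female rats received an iv injection (jugular or tail vein) of HPLC-purified tracer in ethanol plus 0.9% NaCl/rat serum 1:1. Doses were 2 μCi [125I]iodo tracer (≤15 pmol), or 2 μCi [77Br]bromo tracer (≤1.25 pmol) with 2 μCi 16α-[125I]iodoestradiol. Animals were killed at 1 h; blood and tissues were weighed and γ-counted. Blocking: coinjected unlabeled estradiol, 9 μg (iodo) or 18 μg (bromo). Mean ± SD.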

Rattus norvegicus [3] = species on record: Rattus norvegicus; test: Percent injected dose per gram kidney at 1 hr with unlabeled estradiol; assay type: functional; summary of the method: as §1
Rattus norvegicus [4] = species on record: Rattus norvegicus; test: Percent injected dose per gram liver at 1 hr; assay type: functional
Summary of the method: (§2)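 Immature (25 day) female Sprague-Dawley rats (ca. 50 g) were dosed iv (jugular or tail vein) in ethanol plus 0.9% NaCl/rat serum (1:1). Doses were 2 μCi of [125I]iodonorhexestrol (≤15 pmol/dose), or 2 μCi each of [77Br]bromonorhexestrol (≤1.25 pmol/dose) and 16α-[125I]iodoestradiol (2 pmol/dose). Rats were killed at 1, 3 or 6 h; blood and tissues were weighed and γ-counted. Thyroid weight assumed 0.005 g/100 g body weight. Mean ± SD.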

Rattus norvegicus [5] = species on record: Rattus norvegicus; test: Percent injected dose per gram liver at 1 hr with unlabeled estradiol; assay type: functional
Summary of the method: (§3)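 Same iv biodistribution in immature female rats, killed at 1 h, with unlabeled estradiol coinjected to block receptor uptake: 9 μg with [125I]iodonorhexestrol (3 rats), 18 μg with the [77Br]bromonorhexestrol/16α-[125I]iodoestradiol pair (5 rats). Tissue and blood radioactivity were counted as % injected dose/g and tissue-to-blood ratio.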

Rattus norvegicus [6] = species on record: Rattus norvegicus; test: Percent injected dose per gram lung at 1 hr; assay type: functional; summary of the method: as §2
Rattus norvegicus [7] = species on record: Rattus norvegicus; test: Percent injected dose per gram lung at 1 hr with unlabeled estradiol; assay type: functional; summary of the method: as §3
Rattus norvegicus [8] = species on record: Rattus norvegicus; test: Percent injected dose per gram spleen at 1 hr; assay type: functional; summary of the method: as §2
Rattus norvegicus [9] = species on record: Rattus norvegicus; test: Percent injected dose per gram spleen at 1 hr with unlabeled estradiol; assay type: functional; summary of the method: as §3
Rattus norvegicus [10] = species on record: Rattus norvegicus; test: Percent injected dose per gram thyroid at 1 hr; assay type: functional, Thyroid gland; summary of the method: as §2
Rattus norvegicus [11] = species on record: Rattus norvegicus; test: Percent injected dose per gram thyroid at 1 hr with unlabeled estradiol; assay type: functional, Thyroid gland; summary of the method: as §3
Rattus norvegicus [12] = species on record: Rattus norvegicus; test: Percent injected dose per gram Uterus at 1 hr with unlabeled estradiol.; assay type: functional; summary of the method: as §1
Rattus norvegicus [13] = species on record: Rattus norvegicus; test: Percent injected dose per gram blood at 1 hr; assay type: functional; summary of the method: as §1
Rattus norvegicus [14] = species on record: Rattus norvegicus; test: Percent injected dose per gram blood at 1 hr with unlabeled estradiol; assay type: functional; summary of the method: as §1
Rattus norvegicus [15] = species on record: Rattus norvegicus; test: Percent injected dose per gram esophagus at 1 hr; assay type: functional; summary of the method: as §1
Rattus norvegicus [16] = species on record: Rattus norvegicus; test: Percent injected dose per gram esophagus at 1 hr with unlabeled estradiol; assay type: functional; summary of the method: as §1
Rattus norvegicus [17] = species on record: Rattus norvegicus; test: Percent injected dose per gram Muscle at 1 hr with unlabeled estradiol; assay type: functional; summary of the method: as §1
Rattus norvegicus [18] = species on record: Rattus norvegicus; test: Percent injected dose per gram Ovaries at 1 hr; assay type: functional; summary of the method: as §1
Rattus norvegicus [19] = species on record: Rattus norvegicus; test: Percent injected dose per gram Ovaries at 1 hr with unlabeled estradiol; assay type: functional; summary of the method: as §1
Rattus norvegicus [20] = species on record: Rattus norvegicus; test: Percent injected dose per gram Uterus at 1 hr; assay type: functional; summary of the method: as §1
[21] = Ovary/blood distribution ratio was determined in immature female rats at 1 hr; assay type: functional; summary of the method: as §1
[22] = Ovary/blood distribution ratio was determined in immature female rats at 1 hr with unlabeled estradiol; assay type: functional; summary of the method: as §1
[23] = Spleen/blood distribution ratio was determined immature female rats at 1 hr; assay type: functional; summary of the method: as §2
[24] = Esophagus/blood distribution ratio was determined in immature female rats at 1 hr with unlabeled estradiol; assay type: functional; summary of the method: as §1
[25] = Muscle/blood distribution ratio was determined immature female rats at 1 hr with unlabeled estradiol; assay type: functional; summary of the method: as §1
[26] = Liver/blood distribution ratio was determined in immature female rats at 1 hr; assay type: functional; summary of the method: as §1
[27] = Liver/blood distribution ratio was determined in immature female rats at 1 hr with unlabeled estradiol; assay type: functional; summary of the method: as §1
[28] = Lung/blood distribution ratio was determined in immature female rats at 1 hr; assay type: functional; summary of the method: as §1
[29] = Spleen/blood distribution ratio was determined in immature female rats at 1 hr with unlabeled estradiol; assay type: functional
[30] = Kidney/blood distribution ratio was determined in immature female rats at 1 hr; assay type: functional; summary of the method: as §1
[31] = Kidney/blood distribution ratio was determined in immature female rats at 1 hr with unlabeled estradiol; assay type: functional; summary of the method: as §1
[32] = Tissue/blood distribution ratio was measured in immature female rats at 1 hr; assay type: functional; summary of the method: as §2
[33] = Tissue/blood distribution ratio was measured in immature female rats at 1h, unlabeled estradiol (18 microg) coinjected; assay type: functional
Summary of the method: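 Immature female rats given iv [77Br]bromonorhexestrol with 16α-[125I]iodoestradiol (2 μCi each) plus 18 μg unlabeled estradiol coinjected; killed at 1 h. Tissue and blood were weighed and counted, and tissue-to-blood radioactivity ratios were computed; 5 animals, mean ± SD.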

[34] = Thyroid/blood distribution ratio was determined in immature female rats at 1 hr; assay type: functional; summary of the method: as §2
[35] = Thyroid/blood distribution ratio was determined in immature female rats at 1 hr with unlabeled estradiol; assay type: functional; summary of the method: as §3
[36] = Uterus/blood distribution ratio was measured in immature female rats at 1 hr; assay type: functional; summary of the method: as §2
[37] = Uterus/blood distribution of compound was measured in immature female rats at 1 hr with unlabeled estradiol; assay type: functional; summary of the method: as §3
Rattus norvegicus [38] = species on record: Rattus norvegicus; test: Percent injected dose per gram Muscle at 1 hr; assay type: functional; summary of the method: as §1
[39] = Lung/blood distribution ratio was determined in immature female rats at 1 hr with unlabeled estradiol; assay type: functional; summary of the method: as §1
[40] = Esophagus/blood distribution ratio was determined in immature female rats at 1 hr; assay type: functional; summary of the method: as §1

CC[C@H](c1ccc(O)cc1)[C@@H](CI)c1ccc(O)cc1
1/krel [1]: 0.71 | Injected dose (Rattus norvegicus [2]): 1.8% | Injected dose (Rattus norvegicus [3]): 1.9% | Injected dose (Rattus norvegicus [4]): 2% | Injected dose (Rattus norvegicus [5]): 2.5% | Injected dose (Rattus norvegicus [6]): 1.4% | Injected dose (Rattus norvegicus [7]): 1.8% | Injected dose (Rattus norvegicus [8]): 1.2% | Injected dose (Rattus norvegicus [9]): 1.3% | Injected dose (Rattus norvegicus [10]): 619% | Injected dose (Rattus norvegicus [11]): 474.5% | Injected dose (Rattus norvegicus [12]): 4.9% | Injected dose (Rattus norvegicus [13]): 1.3% | Injected dose (Rattus norvegicus [14]): 1.5% | Injected dose (Rattus norvegicus [15]): 8.3% | Injected dose (Rattus norvegicus [16]): 5.4% | Injected dose (Rattus norvegicus [17]): 2.7% | Injected dose (Rattus norvegicus [18]): 4.8% | Injected dose (Rattus norvegicus [19]): 4.9% | Injected dose (Rattus norvegicus [20]): 15.7% | Ratio [21]: 3.7 | Ratio [22]: 3.2 | Ratio [23]: 0.9 | Ratio [24]: 3.6 | Ratio [25]: 1.9 | Ratio [26]: 1 | Ratio [27]: 1.6 | Ratio [28]: 1.1 | Ratio [29]: 0.9 | Ratio [30]: 1.4 | Ratio [31]: 1.2 | Ratio [32]: 1 | Ratio [33]: 1 | Ratio [34]: 494.8 | Ratio [35]: 278.4 | Ratio [36]: 11.3 | Ratio [37]: 3.3 | Injected dose (Rattus norvegicus [38]): 1.6% | Ratio [39]: 1.2 | Ratio [40]: 6.3
